In paper PMC4258449 (Nitric oxide : biology and chemistry / official journal of …, 2014):
Read-outs that look alike come from different tables or passages of the source.

How the values were obtained:
[1] = assay type: physicochemical; conditions: for half-life: assay buffer: 50 µM DTPA in phosphate-buffered saline; for k (decomposition rate constant): pH 7.4, 37 °C, assay buffer
[2] = tested on: MDA-MB-231 breast cancer cells; experiment: Intracellular HNO/NO release with DAF-FM-2DA; assay type: cell-based, human; conditions: 10 µM donor, MDA-MB-231 cells loaded with 10 µM DAF-FM-2DA, 37 °C
Summary of the method: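 They then received 10 µM donor, given as ionic diazeniumdiolates in 10 mM NaOH or the ester-protected form in ethanol (<0.1%). The rise in fluorescence (ex 485/em 535 nm) was followed over time at 37 °C. n = 2, six replicates per plate; mean ± SD.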

[3] = tested on: MCF-7 or MDA-MB-231 cells; experiment: MTT viability assay; assay type: cell-based, human; conditions: read-out: IC50 (cytotoxicity), 48 h, 10–100 µM
Summary of the method: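 Breast cancer cells were seeded at 8,000–10,000 per well and grown overnight. They were treated 48 h with test compound (10–100 µM) or ethanol vehicle (<0.1% v/v). MTT (5 mg/mL solution) was added for 1 h at 37 °C, medium was removed, formazan was dissolved in DMSO, and absorbance was read at 550 nm. Growth inhibition was expressed as % of matching control; n ≥ 3, mean ± SD.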

MDA-MB-231 cells = experiment: MTT viability assay, 5 combined with tamoxifen; assay type: cell-based, human
[4] = guinea pig, pH 7.4
MCF-7 cells = experiment: Clonogenic cell viability assay; assay type: cell-based, human; conditions: MCF-7, 0.5–20 mM, 24 h treatment
Summary of the method: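 MCF-7 cells in RPMI 1640 with 10% FBS and penicillin/streptomycin at 37 °C, 5% CO2, were seeded at 400,000 per 60-mm dish and grown 48 h. They were exposed in growth medium for 24 h, PBS-washed twice, trypsinized, counted and replated at 100, 1,000 or 10,000 per plate in triplicate. Colonies were crystal-violet stained after 10–12 d and counted. Experiments were repeated at least twice; mean ± SD.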

[5] = physiological conditions; cited from earlier work
[6] = tested on: MDA-MB-231 and MCF-7 cells; conditions: cited from earlier work

## CC(=O)OCON=[N+]([O-])NC1CCCC1 [Compound 5, O^2-(Acetoxymethyl) 1-(cyclopentylamino)diazen-1-ium-1,2-diolate]
[1]; absence of serum, pH 9
  decomposition rate constant at pH 9: 5.0 × 10^−3 s^−1
[1]; pH 7.4
  half-life of decomposition: 21 min
[2]
  DAF-FM fluorescence signal relative to the four ionic compounds: ~ 3 fold
[3]
  IC50: ~100 µM
MDA-MB-231 cells; 5 at 75 µM, 48 h, MB-231 cells
  viability: 75 ± 6%
[4]
  half-life of decomposition in the presence of serum esterases: 5.8 min

## CC/C(=C(\c1ccccc1)c1ccc(OCCN(C)C)cc1)c1ccccc1 [tamoxifen, Tamoxifen, reference compound]
MDA-MB-231 cells; Homo sapiens, MDA-MB-231, 48 h
  viability at 10 µM: 76 ± 13%

## [Na+].[O-]N=[N+]([O-])NC1CCCCCC1 [Compound 3, Sodium 1-(N-cycloheptylamino)diazen-1-ium-1,2-diolate]
[1]; pH 7.4
  half-life: 5.9 ± 0.04 min

## [Na+].[O-]N=[N+]([O-])NC1CCCCC1 [Compound 2, Sodium 1-(N-cyclohexylamino)diazen-1-ium-1,2-diolate]
[1]; pH 7.4
  half-life: 6.1 ± 0.02 min

## [Na+].[O-]N=[N+]([O-])NC1CCCC1 [Compound 1, Sodium 1-(N-cyclopentylamino)diazen-1-ium-1,2-diolate]
[1]; pH 7.4
  half-life: 3.6 ± 0.08 min
[1]
  k (decomposition rate constant): 3.2 ± 0.07 × 10^−3 s^−1
MCF-7 cells
  cytotoxicity (clonogenic assay): lowest cytotoxicity

## [Na+].[Na+].[O-][N+]([O-])=NO [Angeli’s salt, sodium trioxodinitrate]
[5]
  half-life: ~ 2 min
[6]
  concentration range inhibiting proliferation: millimolar range

## [Na+].[O-]N=[N+]([O-])NC1CCCCCCC1 [Compound 4, Sodium 1-(N-cyclooctylamino)diazen-1-ium-1,2-diolate]
[1]; pH 7.4
  half-life: 5.4 ± 0.07 min
[1]
  k (decomposition rate constant): 2.1 ± 0.02 × 10^−3 s^−1

## CC(C)N[N+]([O-])=N[O-].[Na+] [IPA/NO, sodium 1-(N-isopropylamino)diazen-1-ium-1,2-diolate]
[5]
  half-life: 6.7 min
